Screens as filed in PubChem.
Statin myotox sup: suppressors of simvastatin-induced myotoxicity in C2C12 myotubes; ATP luminescence, 48 h; scaled: DMSO 0, geranylgeraniol control 100; rescue of ATP level, % at 7.49 µM; 0.78% of 330,000 active;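 active = mean ATP rescue above about 67%, or every replicate alone reaching that limit, limit read from the data, passing the limit was not always enough; inconclusive = no clear call, values can overlap the other calls; inactive = mean under the limit and some replicate under it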;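 also: myotubes were challenged with 10 µM simvastatin during compound exposure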
PglD DTNB: inhibitors of Campylobacter jejuni PglD acetyltransferase; inhibition, % at 12.5 µM; AID 602405; 0.098% of 360,000 active; purified PglD enzyme, DTNB colorimetric CoA detection; in the data active = inhibition above about 16%, passing the limit was not always enough; inconclusive = no clear call, values can overlap the other calls
FGF22 binding: shifts melting point of recombinant human FGF22. Q9HCT0. AID 651658. recombinant FGF22 thermal shift, SYPRO orange fluorescence; percent of sucrose octasulfate shift, DMSO zero. activity (Tm shift, normalised), % at 9.99 µM. 1.5% of 340,000 active;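 active = mean Tm shift, scaled 0 neutral to 100 positive control, at about 1.3% or above, every replicate too, limit read from the data; inconclusive = no clear call, values can overlap the other calls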
DENV2 CPE: inhibitors of DENV2 cytopathic effect; 1.7% of 350,000 active; DENV2-infected cells, cytopathic effect rescue, plate reader; CPE inhibition, % at 9.99 µM; in the data active = CPE inhibition above about 20%, passing the limit was not always enough; inconclusive = no clear call, values can overlap the other calls; tested in BHK-21 cells
XiGFP reactiv: activators of X-chromosome reactivation in mouse fibroblasts; activation, % at 7.58 µM; XiGFP mouse fibroblasts, % GFP-positive cells imaging, 3 d; cells co-treated with 5-aza-dC sensitizer; scaled so ellipticine positive control = 100%; AID 743238; 0.055% of 360,000 active;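 active = mean normalized replicate activation at least 10% and every replicate at or above 10%; inconclusive = only one of the two criteria met; inactive = mean below 10% and not all replicates reach 10%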
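Material: XiGFP fibroblasts, SV40-immortalized. Buffer or medium: DMEM plus 5-aza-dC sensitizer. Compound: single concentration per compound, delivered by pin transfer. Times: 3 days compound exposure. Controls: ellipticine 6 µM.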
E-sel inducer: induces E-selectin expression in human endothelial cells | activation, % at 7.58 µM | HUVEC E-selectin immunofluorescence imaging; normalized: neutral wells 0, TNF-alpha wells 100 | P16581 | 0.37% of 260,000 active;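 active = mean E-selectin-positive cell signal at least 10% of the positive control, reached in at least 60% of replicates, without over 20% cell loss; inconclusive = no rule given, readout overlaps actives, possibly toxicity-flagged; inactive = the rest, including those meeting only one limit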
Target sequence (P16581 whole entry, looked up): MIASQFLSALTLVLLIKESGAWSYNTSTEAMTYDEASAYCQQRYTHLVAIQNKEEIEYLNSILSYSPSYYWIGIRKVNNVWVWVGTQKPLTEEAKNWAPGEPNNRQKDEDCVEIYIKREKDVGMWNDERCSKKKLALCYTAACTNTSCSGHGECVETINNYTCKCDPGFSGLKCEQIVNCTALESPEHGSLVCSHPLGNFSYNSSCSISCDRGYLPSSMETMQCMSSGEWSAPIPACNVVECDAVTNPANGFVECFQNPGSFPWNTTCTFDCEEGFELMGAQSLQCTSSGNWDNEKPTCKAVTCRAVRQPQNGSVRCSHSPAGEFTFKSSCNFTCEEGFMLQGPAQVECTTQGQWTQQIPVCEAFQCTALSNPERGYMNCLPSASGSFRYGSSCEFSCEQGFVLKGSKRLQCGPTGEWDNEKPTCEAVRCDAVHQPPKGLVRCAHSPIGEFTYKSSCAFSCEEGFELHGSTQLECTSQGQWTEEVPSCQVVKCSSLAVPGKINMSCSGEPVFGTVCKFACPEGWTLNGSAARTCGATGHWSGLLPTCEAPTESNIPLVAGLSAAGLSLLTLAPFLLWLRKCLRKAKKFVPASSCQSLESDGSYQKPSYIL
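Read-out: % PE-positive cells | Test system: HUVEC | Doses: One compound dose added by pin transfer | Buffer or medium: EGM-2 over gelatin coat | Signal: Immunofluorescence imaging | Benchmarks: TNF-alpha, DMSO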
Numbers stand for hits; - = inactive; ? = inconclusive; . = no result given. Only some compounds are listed: those with a hit (about 3.3% of all), similar ones and a draw of the others.

SMILES	Statin myotox sup	PglD DTNB	FGF22 binding	DENV2 CPE	XiGFP reactiv	E-sel inducer
C[C@H](CO)N1C[C@H](C)[C@@H](CN(C)CC2CC2)Oc2c(NC(=O)Nc3ccc(C(F)(F)F)cc3)cccc2C1=O	-	-	-	-	-	-
C[C@H](NC(=O)[C@H]1[C@H](CO)[C@H]2Cn3c(cccc3=O)[C@H]2N1C(=O)C1CC1)c1ccccc1	-	-	-	-	-	-
C[C@@H]1CN([C@H](C)CO)C(=O)c2cccc(NC(=O)Nc3ccccc3)c2O[C@H]1CN(C)C(=O)Nc1ccccc1	-	-	-	52	-	-
COc1ccccc1NC(=O)c1ccc2c(c1)nnn2C	-	-	44	-	-	.
O=C(C1CC1)N1CCCCN2[C@H](CO)[C@@H](c3ccc(C#CC4CC4)cc3)[C@H]2C1	.	-	-	-	.	.
CCCC(=O)N1CCC2(CC1)CN(S(C)(=O)=O)[C@H](CO)c1c2c2ccc(OC)cc2n1C	.	.	-	59	-	-
CCN(CC)c1ccc(/C=C/c2cccc[n+]2C)c(OC)c1	-	-	-	-	-	.
CCC(C)C(NC(=O)OC(C)(C)C)C(=O)NC(CC(C)C)C(N)=O (stereo not given)	-	.	.	.	.	.
C[C@@H]1CN([C@H](C)CO)C(=O)Cc2cc(NC(=O)C3CC3)ccc2O[C@H]1CN(C)CC1CCCCC1	-	-	-	-	-	-
CCc1nnc(NC(=O)CSc2nnc(-c3ccc(NS(=O)(=O)c4ccccc4)cc3)o2)s1	108	-	-	26	-	.
O=Cc1cn(CC(O)CN2CCCCC2)c2ccccc12 (stereo not given)	.	.	-	-	-	.
CC1(C(=O)NCC2CC2)C=CC2(CCCCC2)N1C(=O)c1ccccc1 (stereo not given)	-	-	.	.	.	.
Nc1ccc(C#Cc2ccccc2)cc1	-	-	.	.	.	.
C[C@H](CO)N1C[C@H](C)[C@H](CN(C)CC2CC2)Oc2ncc(-c3ccc(C#N)cc3)cc2C1=O	-	.	.	.	-	-
CCOC(=O)c1cc([N+](=O)[O-])sc1NC(=O)c1ccc(S(=O)(=O)N2CC3(C)CC2CC(C)(C)C3)cc1 (stereo not given)	-	.	-	30.1	-	.
O=C1CS(=O)(=O)C(c2ccccc2)N1c1cccc(Cl)c1 (stereo not given)	.	-	-	-	.	.
C[C@H]1CN([C@@H](C)CO)C(=O)c2cc(-c3cccc(C#N)c3)cnc2O[C@@H]1CN(C)C(=O)C1CCC1	-	-	-	-	-	-
C[C@@H]1CN([C@@H](C)CO)C(=O)c2cccc(NC(=O)Nc3ccccc3)c2O[C@H]1CN(C)C(=O)Nc1ccc(C(F)(F)F)cc1	-	-	-	-	-	-
C[C@@H]1CN([C@H](C)CO)C(=O)c2cccc(NC(=O)c3ccc(-c4nccs4)cc3)c2O[C@H]1CN(C)Cc1ccc(Oc2ccccc2)cc1	-	-	-	-	-	74.6
Cc1cc(NC(=O)CSc2ccc3nnc(CCNS(=O)(=O)c4ccccc4)n3n2)no1	86.2	-	43.8	-	-	.
CC(C(=O)N1CCCC1)N(c1ccccc1)S(C)(=O)=O (stereo not given)	-	-	-	-	-	.
COc1cccc(-n2c(C)cc(/C=C3/C(=N)N4C(=NC3=O)SN=C4S(C)(=O)=O)c2C)c1	.	-	1.4	?	-	.
Cc1ccccc1NC(=O)Nc1ccc2c(c1)C(=O)N(C)[C@H]1CC[C@@H](CC(=O)O)O[C@@H]1CO2	-	-	-	-	-	-
NNC(=O)CN1C(c2ccccc2)=Nc2ccc(Br)cc2C1c1ccccc1 (stereo not given)	.	.	43	-	-	.
CN(C)c1ccc(C#Cc2ccc3cc(CCCO)oc(=O)c3c2)cc1	-	-	-	78	-	-
Cc1cccc(Nc2nc(N)nc(CN3CCN(c4ccccc4F)CC3)n2)c1	81	-	.	.	.	.
C[C@@H](O)C#Cc1cnc2c(c1)C(=O)N([C@@H](C)CO)C[C@H](C)[C@@H](CN(C)C(=O)Nc1ccc(F)cc1)O2	-	-	-	-	-	-
C=CC[C@@H](CC(=O)NCCO)C(=O)N[C@@H](C)COC(=O)[C@H](CC=C)CC(=O)OC(C)(C)C	-	-	-	46.4	-	.
